High-throughput results: PubChem, several laboratories
Compounds with a hit are over-represented: about 3% of the library has one in this group of screens.
FID counter: compounds displacing fluorescent DNA intercalator, primary screen, artefact control for HCV NS3 helicase inhibitor project, biochemical, FID fluorescence; inhibition, % at 7.9 µM; 0.17% of 290,000 active; DNA fluorescent intercalator displacement; in the data active = inhibition above about 37%;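 also: 0% = vehicle and 100% = reference compound; higher means more ethidium bromide displaced from hairpin DNA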
SR-BI DiI inh: inhibitors of SR-BI mediated HDL lipid uptake, primary screen, ldlA[mSR-BI] cells, fluorescence, single point | Scavenger receptor class B member 1 (Mus musculus), Q61009 | ldlA[mSR-BI] CHO cells, DiI-HDL uptake fluorescence, 3 h | inhibition, % at 12.5 µM | AID 488896, 2010 | 0.96% of 320,000 active;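 active = mean replicate inhibition of at least 70% and a set share of replicates each scoring 70 or more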;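 also: 0% = median of neutral control wells and 100% = median of positive control wells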
Target sequence (Q61009 whole entry, looked up): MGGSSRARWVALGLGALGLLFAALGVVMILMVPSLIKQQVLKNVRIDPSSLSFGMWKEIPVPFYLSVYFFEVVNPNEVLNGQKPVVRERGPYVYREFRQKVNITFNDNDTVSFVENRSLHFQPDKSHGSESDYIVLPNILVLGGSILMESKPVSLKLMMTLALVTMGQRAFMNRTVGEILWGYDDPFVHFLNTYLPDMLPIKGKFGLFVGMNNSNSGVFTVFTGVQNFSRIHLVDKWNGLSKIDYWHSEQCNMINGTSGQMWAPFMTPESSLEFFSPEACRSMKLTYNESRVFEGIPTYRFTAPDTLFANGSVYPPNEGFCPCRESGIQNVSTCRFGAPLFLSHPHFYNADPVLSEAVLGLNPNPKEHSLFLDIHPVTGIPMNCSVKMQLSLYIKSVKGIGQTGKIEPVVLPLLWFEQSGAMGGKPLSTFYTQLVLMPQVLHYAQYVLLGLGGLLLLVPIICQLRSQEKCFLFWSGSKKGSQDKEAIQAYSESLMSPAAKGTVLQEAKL
Kir21 inh: inhibitors of mouse Kir2.1 inward-rectifier potassium channel | Inward rectifier potassium channel 2 (Mus musculus), P35561 | HEK293-Kir2.1, FluxOR thallium flux fluorescence; active compounds read low | B-score at 10 µM | 0.85% of 310,000 active | AID 1672, 2009;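 active = fluorescence ratio B-score at or below minus 3 SD of library scores, with starting-brightness B-score within 2 SD, cut at about -4.2 in these data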;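 also: channel flux triggered by added potassium and thallium sulfate stimulus; B-score of peak minus minimum fluorescence over baseline after thallium stimulus; more negative B-score means stronger Kir2.1 block with less thallium influx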
ANO1 block: TMEM16A chloride channel inhibitors, primary screen, cell-based, HTS; 1.2% of 310,000 active; HEK293 TMEM16A/YFP iodide influx fluorescence, ionomycin; AID 588511, 2011; normalized B-score (activity score, 25-100; higher = stronger inhibition) at 10 µM;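 active = ratio plate-corrected score three or more library SD toward inhibition, starting fluorescence score within five deviations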;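 also: score derived from kinetic fluorescence span divided by baseline fluorescence per well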
SR-BI uptake up: activators of SR-BI mediated DiI-HDL uptake, primary screen, ldlA[mSR-BI] CHO cells, DiI fluorescence; 0.096% of 320,000 active; 3 h; 100 = double the neutral-control signal; activation, % at 12.5 µM;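 active = mean replicate activation of at least 60% and every replicate at or above 60%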;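 also: 0% = median plate neutral-control signal and 100% = twice that signal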
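system = CHO ldlA[mSR-BI] cells, LDL receptor-null, SR-BI overexpressing | medium = Ham's F12 with 0.5% BSA, HEPES 25 mM, pH 7.4 | probe or stimulus = DiI-HDL 10 µg/mL | compound dosing = single-point compound dose | incubation = compound exposure 3 h, 37 °C | technique = DiI fluorescence, bottom read | read-out = cell-associated DiI fluorescence as measure of HDL uptake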
ANO1 activ: TMEM16A chloride channel activators or potentiators, primary screen, cell-based, HTS; AID 623877, 2012; B-score at 10 µM; HEK293 TMEM16A/YFP-H148Q/I152L, iodide quench fluorescence; active compounds read low; 0.3% of 340,000 active;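 active = fluorescence-ratio B-score plate-corrected deviation score at least 3 library SD below zero, with starting fluorescence score within 5 deviations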;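 also: channel opened by trigger with iodide after compound preincubation; score built on the fluorescence ratio of max minus min over baseline; more negative score means more quench and so TMEM16A activation or potentiation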
TMEM16A reconf: TMEM16A chloride channel inhibitors, confirmation, cell-based, re-confirmation; shares compounds with ANO1 block; HEK293 TMEM16A/YFP-H148Q, iodide quench fluorescence; ionomycin added to raise cell calcium; inhibition, % at 10 µM; 39% of 2,300 active; AID 652189, 2013;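 active = mean duplicate percent inhibition, scaled so buffer wells are 0 and the reference blocker 100, over three buffer SD above buffer mean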
TMEM16A Ca cntr: calcium mobilization in TMEM16A/YFP HEK293 cells, confirmation, counter-screen for TMEM16A inhibitor project. shares compounds with ANO1 block. Fluo4 calcium mobilization. calcium response (% of ionomycin), % at 10 µM. 2% of 2,300 active. AID 652231, 2013;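 active = duplicate-averaged calcium signal over 20% of the ionomycin maximum, relative to buffer baseline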;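 also: each well's signal is peak minus trough fluorescence divided by its pre-addition baseline; 0% = buffer wells and 100% = ionomycin wells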
YFP-HEK293 quench: iodide YFP quench changes in parental YFP-HEK293, counter-screen for TMEM16A inhibitor project, cell-based; shares compounds with ANO1 block; ionomycin; YFP ratio F(max-min)/F0 at 10 µM; 2,300 tested, under 10 active;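 active = yellow fluorescent protein signal ratio exceeding the buffer control mean by over 5 SD of those controls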;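 also: ratio is mean of duplicate wells from kinetic YFP trace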
ClC-1 inh: ClC-1 chloride channel inhibition, selectivity assay for TMEM16A inhibitor project, cell-based, voltage-dependent ClC-1; AID 652236, 2013; CHO ClC-1-YFP, iodide influx fluorescence quench; iodide control reads 0, buffer control 100; ratio percent, % at 10 µM; 2,300 tested, under 10 active; shares compounds with ANO1 block;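 active = duplicate-mean ratio percent above the mean of iodide-only control wells, which defines zero, plus 5 of their SD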;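 also: higher percent means stronger block of ClC-1 iodide influx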
Active calls of the source: *; i = inactive; . = not tested or not shown.

SMILES	FID counter	SR-BI DiI inh	Kir21 inh	ANO1 block	SR-BI uptake up	ANO1 activ	TMEM16A reconf	TMEM16A Ca cntr	YFP-HEK293 quench	ClC-1 inh
ClCCN(CCCl)c1ccc(C=NNc2ncccn2)cc1	.	21.5	.	.	-21.5	i	.	.	.	.
CCc1ccc2nc(N3CCC(C(=O)N4CCC5(CC4)OCCO5)CC3)sc2c1	-44.6	8.7	0.15	100*	-8.7	i	i	21.0%*	-1.06	6.0
Oc1c(Cl)c(Cl)c(Cl)c(Cl)c1Cl	.	-2.9	0.83	100*	2.9	i	17.0%*	i	-0.748	-20.0
CC(=O)C1CCC2C3C(N4CC4)CC4=CC(=O)CCC4(C)C3CCC12C (configuration not stated)	.	2.1	.	.	-2.1	i	.	.	.	.
CC(=O)C1C(N2CC2)CC2C3CC=C4CC(O)CCC4(C)C3CCC21C (configuration not stated)	.	-6.9	.	.	6.9	i	.	.	.	.
CN1C[C@H](CO)C=C2c3cccc4[nH]cc(c34)C[C@H]21	12.9	3.0	-1.42	i	-3.0	i	.	.	.	.
CN1C(=O)C(=Cc2c(OCc3cnc(Cl)s3)ccc3ccccc23)C(=O)N(C)C1=O	-3.2	4.5	-0.24	i	-4.5	i	i	i	-1.17	1.0
CC[n+]1c(-c2ccccc2)c2cc(N)ccc2c2ccc(N)cc21	.	-8.3	.	.	8.3	i	.	.	.	.
CC[n+]1c(/C=C/C=C/c2ccc(N(C)C)cc2)sc2ccccc21	2.7	94.1*	-4.02	25*	-94.1	i	40.0%*	i	-0.925	-1.0
CC12CCC3C(CC=C4CC(O)CCC43C)C1CC(=CN1CCOCC1)C2=O (configuration not stated)	.	-7.1	.	.	7.1	i	.	.	.	.
CCC1=Nc2cc(C(=O)N3CCC4(CC3)OCCO4)ccc2Sc2ccc(Br)cc21	-70.3	29.6	0.68	100*	-29.6	i	i	i	-0.984	-8.0
Cc1cc(N2CCN(C)CC2)nc2ccccc12	0.2	-3.0	-0.34	i	3.0	i	.	.	.	.
Oc1cc(Cl)ccc1Oc1ccc(Cl)cc1Cl	.	20.0	1.19	100*	-20.0	i	69.5%*	i	-0.956	-19.0
CCN(CC)c1ccc(N=Cc2c(O)n(-c3ccccc3)c(=O)[nH]c2=O)cc1	-15.9	26.3	0	i	-26.3	i	i	i	-0.926	-13.0
CC(=O)c1cn(Cc2ccccc2C#N)c2ccccc12	2.8	8.7	0.1	25*	-8.7	i	i	i	-0.98	-20.0
CN(CC=CCN(C)P(=S)(N1CC1)N1CC1)P(=S)(N1CC1)N1CC1	.	-1.8	.	.	1.8	i	.	.	.	.
O=C(c1ccc(C(F)(F)F)cc1)C1CCCN(Cc2ccncc2)C1 (configuration not stated)	-8.3	4.8	-0.31	25*	-4.8	i	i	i	-1.08	-10.5
O=c1[nH]c(=S)n(CCC2=CCCCC2)c(O)c1C=NC1CCN(Cc2ccccc2)CC1	-3.3	19.8	0.77	100*	-19.8	i	i	i	-1.24	-15.5
